In ChEMBL document CHEMBL1121412, “Synthesis and anticancer activity of nitrosourea derivatives of phensuximide” (1980):

Key:
Mus musculus [1] = experiment: Toxicity against mouse L1210 Leukemia as number of animals survived/number of animals treated at the Optimal dose of 200 mg/kg; 6/6, dose range ip 200-12.5 mg/kg.; type: functional; conditions: route intraperitoneal
Mus musculus [2] = experiment: Animal weight difference at the Optimal dose of 100 mg/kg against mouse L1210 Leukemia; dose range ip 200-12.5 mg/kg; type: functional; conditions: route intraperitoneal
Mus musculus [3] = experiment: Tested for cures, represents a 30-day survival, ratio of treated and control was reported; dose range ip 200-12.5 mg/kg; type: functional
Mus musculus [4] = experiment: Toxicity against Ependymoblastoma Tumor number of animals survived/number of animals treated at the Optimal dose of 12.0 mg/kg; dose range 12-0.75 mg/kg; type: functional
In short: (§1)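 Mouse ependymoblastoma implanted intracerebrally to test CNS antitumour activity. Groups of 10 mice were dosed on days 1-5 over the stated dose range. Toxicity is scored as survivors on day 5 after the first injection. Activity is given as % T/C at the optimum dose, and a cure is defined as 30-day survival.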

Mus musculus [5] = experiment: Animal weight difference at the Optimal dose of 12.0 mg/kg against Ependymoblastoma Tumor; dose range 12-0.75 mg/kg; type: functional
Mus musculus [6] = experiment: Tested for cures, represents a 30-day survival, ratio of treated and control against Ependymoblastoma Tumor was reported; dose range 12-0.75 mg/kg; type: functional; in short: as §1
Mus musculus [7] = experiment: Animal weight difference at the Optimal dose of 25 mg/kg against mouse L1210 Leukemia; dose range ip 50-6.25 mg/kg; conditions: route intraperitoneal
Mus musculus [8] = experiment: Tested for cures, represents a 30-day survival, ratio of treated and control was reported; dose range ip 50-6.25 mg/kg; type: functional
Mus musculus [9] = experiment: Toxicity against mouse L1210 Leukemia as number of animals survived/number of animals treated at the Optimal dose of 25 mg/kg; 6/6, dose range ip 50-6.25 mg/kg.; conditions: route intraperitoneal
[10] = tested on: L1210 leukemia (Mus musculus); experiment: Tested for cures, represents a 30-day survival, ratio of treated and control against L1210 leukemia was reported; dose range ip 400-12.5 mg/kg
Mus musculus [11] = experiment: Animal weight difference at the Optimal dose of 200 mg/kg against mouse L1210 Leukemia; dose range ip 400-12.5 mg/kg; type: functional; conditions: route intraperitoneal
Mus musculus [12] = experiment: Toxicity against mouse L1210 Leukemia as number of animals survived/number of animals treated at the Optimal dose of 200 mg/kg; 5/6, dose range ip 400-12.5 mg/kg.; type: functional; conditions: route intraperitoneal
Mus musculus [13] = experiment: Toxicity against mouse L1210 Leukemia as number of animals survived/number of animals treated at the Optimal dose of 100 mg/kg; 6/6, dose range ip 200-12.5 mg/kg; type: functional; conditions: route intraperitoneal
Mus musculus [14] = experiment: Toxicity against mouse L1210 Leukemia as number of animals survived/number of animals treated at the Optimal dose of 50 mg/kg; 6/6, dose range ip 400-12.5 mg/kg.; type: functional; conditions: route intraperitoneal
Mus musculus [15] = experiment: Tested for cures, represents a 30-day survival, ratio of treated and control was reported; dose range ip 400-12.5 mg/kg.; type: functional
Mus musculus [16] = experiment: Animal weight difference at the Optimal dose of 50 mg/kg against mouse L1210 Leukemia; dose range ip 400-12.5 mg/kg.; conditions: route intraperitoneal
Mus musculus [17] = experiment: Animal weight difference at the Optimal dose of 16.0 mg/kg against Ependymoblastoma Tumor; dose range 16-2 mg/kg
Mus musculus [18] = experiment: Tested for cures, represents a 30-day survival, ratio of treated and control against Ependymoblastoma Tumor was reported; dose range 16-2 mg/kg; type: functional; in short: as §1
Mus musculus [19] = experiment: Toxicity against Ependymoblastoma Tumor number of animals survived/number of animals treated at the Optimal dose of 16.0 mg/kg; dose range 16-2 mg/kg

CCN(N=O)C(=O)Nc1ccc(C2CC(=O)N(C)C2=O)cc1 (stereo unspecified) showed a Ratio (Mus musculus [1]) of 6, a T-C (Mus musculus [2]) of -3.8 g and a T/C (Mus musculus [3]) of 126%.

For CN1C(=O)CC(c2ccc(NC(=O)N(CCCl)N=O)cc2)C1=O (stereo unspecified), the Ratio (Mus musculus [4]) was 9, the T-C (Mus musculus [5]) was -3.8 g and the T/C (Mus musculus [6]) was 240%. The T-C (Mus musculus [7]) was -4.6 g, the T/C (Mus musculus [8]) was 196% and the Ratio (Mus musculus [9]) was 6.

CCCCN(N=O)C(=O)Nc1ccc(C2CC(=O)N(C)C2=O)cc1 (stereo unspecified) showed a T/C [10] of 120%, a T-C (Mus musculus [11]) of -2.8 g and a Ratio (Mus musculus [12]) of 5.

Compound CN(N=O)C(=O)Nc1ccc(C2CC(=O)N(C)C2=O)cc1 (stereo unspecified) has a Ratio (Mus musculus [13]) of 6, a T-C (Mus musculus [2]) of -1.2 g and a T/C (Mus musculus [3]) of 127%.

CCCN(N=O)C(=O)Nc1ccc(C2CC(=O)N(C)C2=O)cc1 (stereo unspecified) showed a Ratio (Mus musculus [14]) of 6, a T/C (Mus musculus [15]) of 109% and a T-C (Mus musculus [16]) of 0.8 g.

O=NN(CCCl)C(=O)NCCCl [CARMUSTINE] was tested, and the T-C (Mus musculus [17]) was -3.4 g, the T/C (Mus musculus [18]) was 300% and the Ratio (Mus musculus [19]) was 10.
